Experimental data taken from ChEMBL document CHEMBL3739281, “Identification, synthesis and pharmacological evaluation of novel anti-EV71 agents via cyclophilin A inhibition” (Bioorg Med Chem Lett, 2015).
The source made the active and inactive calls. The rule behind the calls is not given here.

What was measured:
[1] = Retention time of the compound by HPLC analysis; assay type: physicochemical
[2] = molecular target: T1, Peptidyl-prolyl cis-trans isomerase A (Homo sapiens, UniProt P62937); assay: Inhibition of CypA (unknown origin) assessed as peptidyl-prolyl cis-trans isomerase activity using N-succinyl-Ala-Ala-Pro-Phe-p-nitroanilide as substrate by spectrophotometry
Target sequence in this assay (P62937 whole entry): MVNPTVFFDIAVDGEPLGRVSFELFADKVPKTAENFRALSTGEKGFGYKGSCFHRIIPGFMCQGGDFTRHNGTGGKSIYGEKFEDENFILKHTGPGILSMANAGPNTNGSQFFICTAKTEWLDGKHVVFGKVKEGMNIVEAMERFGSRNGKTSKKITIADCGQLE

[3] = system: Enterovirus A71; assay: Antiviral activity against EV71 infected in RD cells after 24 hrs by luciferase assay; assay type: functional, organism-based; settings: Enterovirus A
[4] = Cytotoxicity against human RD cells after 24 hrs by WST-1 assay; assay type: cell-based
[5] = molecular target: T1, Peptidyl-prolyl cis-trans isomerase A; assay: Inhibition of CypA (unknown origin) assessed as peptidyl-prolyl cis-trans isomerase activity at 10 uM using N-succinyl-Ala-Ala-Pro-Phe-p-nitroanilide as substrate by spectrophotometry
Target sequence in this assay (P62937 whole entry, looked up): as the sequence (P62937 whole entry) above

[6] = system: Enterovirus A71; assay: Potency index, Ratio of EC50 for cyclosporin A to EC50 for compound for antiviral activity against EV71; assay type: functional
[7] = system: Enterovirus A71; assay: Antiviral activity against EV71 infected in RD cells assessed as decrease in viral protein1 level by western blot analysis; assay type: functional, organism-based
How it was run: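 EV71 VP1 protein detected by western blot in a dose series of 5, 1, 0.2 and 0.04 μM. NITD008 at 5 μM serves as positive control.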

[8] = system: Enterovirus A71; assay: Antiviral activity against EV71 infected in RD cells assessed as decrease in viral RNA level at 5 uM after qRT-PCR analysis; assay type: functional; settings: Enterovirus A, read-out: INH
How it was run: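 Cells are infected with wild-type or S243P mutant EV71 and treated at 5 μM. Viral RNA is reported as a percentage of untreated control cells, with GAPDH mRNA as internal control. Each point is the average of three replicates.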

[9] = system: Enterovirus A71; assay: Antiviral activity against EV71 infected in RD cells at 0.31 to 5 uM after 24 hrs by luciferase assay in presence of NK-1.8K; assay type: functional
[10] = system: Enterovirus A71; assay: Antiviral activity against EV71 infected in RD cells at 0.31 to 5 uM after 24 hrs by luciferase assay in presence of NITD008; assay type: functional
[11] = system: Enterovirus A71; assay: Antiviral activity against EV71 infected in RD cells at 0.08 uM after 24 hrs by luciferase assay in presence of NK-1.8K; assay type: functional, organism-based
[12] = system: Enterovirus A71; assay: Antiviral activity against EV71 infected in RD cells at 0.08 uM after 24 hrs by luciferase assay in presence of NITD008; assay type: functional, organism-based
[13] = Cytotoxicity against ICR mouse T spleen cells assessed as inhibition of cell proliferation after 72 hrs by MTT assay; assay type: cell-based
How it was run: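 Proliferation of T and B spleen cells, each from one mouse, run as triplicate sets per assay. IC50 is the mean ± SD of three experiments.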

[14] = Cytotoxicity against ICR mouse B spleen cells assessed as inhibition of cell proliferation after 72 hrs by MTT assay; assay type: cell-based
[15] = system: Enterovirus A71; assay: Antiviral activity against EV71; assay type: functional, organism-based; settings: Enterovirus A

| Compound | Retention_time [1] [min] | IC50 ([2]; read-out: IC50) [µM] | EC50 [3] [µM] | inhibition [5] [%] | CC50 at 24 h [4] [µM] | also measured |
| --- | --- | --- | --- | --- | --- | --- |
| O=C(NC(=O)c1ccccc1F)NC1c2ccccc2-c2cc(Cl)ccc21 (centres undefined) | 6.6 | 10.8 | 3.34 | – | > 25 | – |
| O=C(NC(=O)c1ccccc1F)NC1c2ccccc2C2CCCCC21 (racemic) | 9.04 | 10 | 5.25 | 33.5 | > 25 | – |
| O=C(NCc1ccccc1F)NC1c2ccccc2-c2ccccc21 | 5.57 | 10 | > 25 | 17.8 | > 25 | – |
| O=C(NCc1c(O)cccc1O)NC1c2ccccc2-c2ccccc21 | 5.37 | 10 | > 10 | 9.25 | > 25 | – |
| O=C(NC(=O)c1cc(O)cc(O)c1)NC1c2ccccc2-c2ccccc21 | 7.88 | – | > 25 | – | > 25 | IC50 [2]: Not Active |
| C/C=C/C[C@@H](C)[C@@H](O)[C@H]1C(=O)N[C@@H](CC)C(=O)N(C)CC(=O)N(C)[C@@H](CC(C)C)C(=O)N[C@@H](C(C)C)C(=O)N(C)[C@@H](CC(C)C)C(=O)N[C@@H](C)C(=O)N[C@H](C)C(=O)N(C)[C@@H](CC(C)C)C(=O)N(C)[C@@H](CC(C)C)C(=O)N(C)[C@@H](C(C)C)C(=O)N1C [CYCLOSPORINE] | – | – | 3.66 | – | – | – |
| O=C(NC(=O)c1c(O)cccc1O)NC1c2ccccc2-c2ccccc21 | – | – | 3.36 | – | > 20 | IC50 [13]: 33 µM; IC50 [14]: 51.9 µM |
| O=C(NC(=O)c1c(O)cccc1O)NC1c2ccccc2-c2cc(C(F)(F)F)ccc21 (centres undefined) | 5.68 | – | > 10 | 20.3 | > 25 | – |
| O=C(Cc1ccccc1F)NC(=O)NC1c2ccccc2-c2ccccc21 | 6.05 | 10 | > 10 | 16.9 | > 50 | – |
| CCOC(=O)/C=C/[C@H](C[C@@H]1CCNC1=O)NC(=O)[C@@H](CC(=O)[C@@H](NC(=O)c1cc(C)on1)C(C)C)Cc1ccc(F)cc1 | – | – | – | – | – | EC50 [15]: 0.014 µM |
| O=C(NC(=O)c1c(F)cccc1F)NC1c2ccccc2-c2ccccc21 | – | – | 5.85 | – | > 20 | – |
| O=C(NC(=O)c1c(O)cccc1O)NC1c2ccccc2C2CCCCC21 (racemic) | 5.41 | 10 | 4.31 | 27.6 | > 25 | – |
| O=C(NC(=O)c1cc(F)ccc1O)NC1c2ccccc2-c2ccccc21 | 8.91 | 10 | 3.78 | 27.7 | > 25 | – |
| O=C(NC(=O)c1ccc(O)cc1O)NC1c2ccccc2-c2ccccc21 | 5.44 | 10 | > 25 | 21.4 | > 25 | – |

More lines, main results first:

| Retention_time [1] [min] | IC50 ([2]; read-out: IC50) [µM] | EC50 [3] [µM] | inhibition [5] [%] | Compound | CC50 at 24 h [4] [µM] | also measured |
| --- | --- | --- | --- | --- | --- | --- |
| 8.07 | 2.76 | 0.37 | – | O=C(NC(=O)c1c(O)cccc1O)NC1c2ccccc2-c2cc(F)ccc21 (centres undefined) | > 25 | Ratio EC50 [6]: 9.9; inhibition [7]: Dose-dependent effect; inhibition at 5 µM [8]: 3%; %max [9]: 20%; %max [10]: 20%; Activity [11]: inactive; Activity [12]: inactive |
| 6.15 | 10.3 | 2.11 | – | O=C(NC(=O)c1ccccc1F)NC1c2ccccc2-c2cc(F)ccc21 (centres undefined) | > 10 | – |
| 8.84 | 10 | 0.92 | 28.7 | Cc1ccc2c(c1)-c1ccccc1C2NC(=O)NC(=O)c1ccccc1F (centres undefined) | > 10 | – |
| 4.42 | 11.6 | 2.72 | – | Cc1ccc2c(c1)-c1ccccc1C2NC(=O)NC(=O)c1c(O)cccc1O (centres undefined) | > 25 | – |
| 5.07 | 10 | 1.92 | 39.1 | O=C(NC(=O)c1c(O)cccc1O)NC1c2ccccc2-c2cc3ccccc3cc21 (centres undefined) | > 25 | – |
| 4.94 | 10.3 | 1.08 | – | O=C(NC(=O)c1c(O)cccc1O)NC1c2ccc(F)cc2-c2ccc(F)cc21 (centres undefined) | > 25 | – |
| – | – | 1.07 | – | O=C(NC(=O)c1ccccc1F)NC1c2ccccc2-c2ccccc21 | > 20 | IC50 [13]: > 100 µM; IC50 [14]: > 100 µM |
| 4.19 | 1.22 | 0.46 | – | O=C(NC(=O)c1c(O)cccc1O)NC1c2ccccc2-c2cc(Cl)ccc21 (centres undefined) | > 25 | – |
| 6.02 | 10.4 | 0.66 | – | O=C(NC(=O)c1ccccc1F)NC1c2ccccc2-c2cccc(F)c21 (centres undefined) | > 25 | – |
| 4.7 | 0.94 | 1.13 | – | O=C(NC(=O)c1c(O)cccc1O)NC1c2ccccc2-c2cccc(F)c21 (centres undefined) | > 25 | – |
